# Source: PubChem BioAssay
# The source made the active and inactive calls.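 The calls were made as follows, unless noted: active = inhibition above 20% together with a positive visual image hit; inconclusive = visual image hit but inhibition not above 20%; inactive = no visual image hit.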
# What was measured:
# [1] = inhibitors of TNFa-induced NFkB p65 translocation, primary screen, imaging, HUVEC, MLSMR starter and 10KST1 sets (AID 438); conditions: HUVEC TNFa-induced p65 nuclear translocation; cell count: measured here: nuclei count (cytotoxicity indicator), at 2.08 µM; inhibition: at 2 µM, stronger effect = higher value, 0% TNFa-plus-vehicle, 100% no-TNFa wells;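 also: compound added about 3h40 before a 20 min TNFalpha stimulation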;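 as to inhibition: signal is the nuclear over cytoplasmic p65 intensity ratio per well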
# [2] = inhibitors of mutant huntingtin aggregation, primary screen, imaging, exon1htt(103Q)mCFP cells, high-content imaging (AID 483;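 active = visual image review flags a hit and inhibition of aggregation exceeds 20%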;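 also: compound exposure lasted 3 days before fixation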;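 as to nuclei count: percent of the per-plate median nuclei count of sample wells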); conditions: exon1htt(103Q)mCFP cell line, aggregate imaging, at 2 µM; inhibition of aggregation: stronger effect = higher value; nuclei count: measured here: cell count, toxicity
# [3] = inhibitors of E-selectin induction by TNFa, primary screen, imaging, HUVEC, immunofluorescence, MLSMR starter and 10KST1 sets (AID 487;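 active = visually confirmed hit in the image check and inhibition above 20%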;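 as to inhibition: signal is fraction of cell area covered by stained E-selectin grains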;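 as to nuclei count: 100% = median nuclei count of all wells on the same plate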); conditions: HUVEC TNFalpha-induced E-selectin immunofluorescence imaging, at 2 µM; inhibition: stronger effect = higher value; nuclei count: measured here: cell number, toxicity
# [4] = target: Voltage-gated potassium channel subunit beta-2 (Rattus norvegicus) (UniProt P62483); test: KvBeta enzyme negative modulators, primary screen, biochemical, NADPH fluorescence (AID 622;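 active = fluorescence slope higher than the sample average by over 3 SD, cut at about -0.22 in these data, passing the limit was not always enough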;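 also: slope of raw intensity against log time taken from 70 to 1610 s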); conditions: recombinant KvBeta, 4-cyanobenzaldehyde reduction, at 10 µM, stronger effect = higher value
# [5] = target: Voltage-gated potassium channel subunit beta-2 (Rattus norvegicus) (UniProt P62483); test: KvBeta positive modulators, primary screen, biochemical, NADPH fluorescence (AID 623;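 active = NADPH fluorescence slope more negative than the mean of all samples by about 3 SD, 99.7% confidence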;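 also: fluorescence intensity change per second fitted from 20 to 320 s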); conditions: Recombinant KvBeta, NADPH fluorescence decrease slope, 10 min; at 10 µM; stronger effect = lower value
# [6] = target: Muscarinic acetylcholine receptor M4 (Homo sapiens) (UniProt P08173); test: compounds altering M4/GIRK thallium flux, either direction, primary screen, M4 allosteric agonist project, cell-based, HEK293 M4/GIRK, BTC-AM (AID 625;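 active = fluorescence slope after compound addition differing from the mean of all tested samples at 99.7% confidence, mostly higher but some lower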;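 also: thallium influx through GIRK channels coupled to M4 in HEK293 cells with BTC-AM dye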); conditions: at 10 µM, actives lie on both sides
# Method in brief: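 assay system = HEK293 cells with M4 receptor and GIRK channels | medium = pH 7.3 thallium assay buffer | doses = 10 µM final, single point | timing = cells overnight at 37 °C, BTC-AM loading 1 h, reads 2 min total | signal = BTC-AM fluorescence, 1 Hz kinetic reads | read-out = post-addition slope, 15–24 s, of baseline-normalized fluorescence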
# [7] = inhibitors of Sendai virus-induced IRF3 signaling, primary screen, TLR/RLR signaling modifier project, cell-based, Sendai virus stimulus, luciferase, 10K MLSCN set (AID 602276;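 active = inhibition at or above 50% at 10 µM; inactive = inhibition below 50%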;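 also: firefly luciferase from ISG56 promoter only with Renilla not read in this screen; 0% = Sendai virus plus DMSO and 100% = medium plus DMSO without virus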); conditions: HEK293 RL24 IRF3 luciferase reporter, at 10 µM, stronger effect = higher value
# [8] = inhibitors of poly I:C-induced TLR3 signaling, primary screen, cell-based, poly I:C stimulus, luciferase, 10K MLSCN set (AID 602277;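 active = inhibition of the reporter signal at or above 50%; inactive = inhibition below 50%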); conditions: HEK293-TLR3 RL24 IRF3 luciferase reporter, at 10 µM, stronger effect = higher value
# Voltage-gated potassium channel subunit beta-2 (Rattus norvegicus), sequence (P62483 whole entry, looked up): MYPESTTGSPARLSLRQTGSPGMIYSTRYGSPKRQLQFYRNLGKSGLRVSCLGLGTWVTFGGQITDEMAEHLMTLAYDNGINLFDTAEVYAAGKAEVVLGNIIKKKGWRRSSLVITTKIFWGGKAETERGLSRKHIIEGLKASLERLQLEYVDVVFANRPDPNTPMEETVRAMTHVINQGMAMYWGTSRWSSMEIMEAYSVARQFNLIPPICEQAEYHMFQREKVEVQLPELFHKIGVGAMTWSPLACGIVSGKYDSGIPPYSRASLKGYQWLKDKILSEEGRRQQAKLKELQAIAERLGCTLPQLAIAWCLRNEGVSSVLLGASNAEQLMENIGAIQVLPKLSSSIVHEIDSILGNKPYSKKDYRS
# Muscarinic acetylcholine receptor M4 (Homo sapiens), sequence (P08173 whole entry, looked up): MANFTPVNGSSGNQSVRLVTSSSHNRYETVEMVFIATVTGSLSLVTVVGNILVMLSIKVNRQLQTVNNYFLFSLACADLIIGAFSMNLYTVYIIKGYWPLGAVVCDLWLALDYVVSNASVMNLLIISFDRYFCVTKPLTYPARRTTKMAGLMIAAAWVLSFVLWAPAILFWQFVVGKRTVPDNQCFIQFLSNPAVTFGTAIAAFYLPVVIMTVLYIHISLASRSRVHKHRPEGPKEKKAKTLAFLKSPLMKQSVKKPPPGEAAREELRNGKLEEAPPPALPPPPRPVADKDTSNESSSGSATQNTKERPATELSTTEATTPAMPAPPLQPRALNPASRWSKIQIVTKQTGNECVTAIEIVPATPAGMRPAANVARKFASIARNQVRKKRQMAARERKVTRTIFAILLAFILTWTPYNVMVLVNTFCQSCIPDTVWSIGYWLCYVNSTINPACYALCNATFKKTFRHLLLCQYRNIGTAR
SMILES,cell count [1],inhibition [1],inhibition of aggregation [2],nuclei count [2],inhibition [3],nuclei count [3],fluorescence slope [4],NADPH fluorescence slope [5],fluorescence slope [6],inhibition [7],inhibition [8]
O=C(c1ccc(-c2cccc(C(F)(F)F)c2)o1)N1CCOCC1,482,4.3% (inactive),-17.9% (inactive),117%,10.8% (inactive),99.9%,-0.544 (inactive),-3.4e-05 (inactive),0.00523 (inactive),-39.9% (inactive),-93.2% (inactive)
Cc1ccc(C)c(N2CCN(C(=O)C3CCN(S(=O)(=O)c4c(C)noc4C)CC3)CC2)c1,448,-10.8% (inactive),30.5% (inactive),77%,-17.6% (inactive),99.8%,-0.474 (inactive),-8.1e-06 (inactive),0.00554 (inactive),11.3% (inactive),-1.19% (inactive)
CCCC(=O)N=C1SC2CS(=O)(=O)CC2N1c1ccc(CC)cc1 (configuration not stated),286,20.4% (inactive),23.4% (inactive),87%,26.4% (inactive),98.5%,-0.402 (inactive),-3.7e-05 (inactive),0.0062 (inactive),15.3% (inactive),24.6% (inactive)
Cc1ccc(Nc2cc(C)nc3nnnn23)cc1,415,0.6% (inactive),1.1% (inactive),100%,29.5% (inactive),92.2%,-0.559 (inactive),-6.9e-05 (inactive),0.00637 (inactive),7.18% (inactive),6.33% (inactive)
CN(C)S(=O)(=O)c1ccc(C(=O)N2CCC(c3nc4ccccc4o3)CC2)cc1,468,8.2% (inactive),-9.7% (inactive),103%,40.1% (inactive),95%,-0.427 (inactive),-9.6e-05 (inactive),0.00556 (inactive),10.5% (inactive),12.2% (inactive)
CCOC(=O)N1CCC(Nc2c(-c3ccc(C)cc3)c(=O)c2=O)CC1,801,-12.2% (inactive),26.1% (inactive),89.2%,-33.6% (inactive),106%,-0.471 (inactive),-3.2e-05 (inactive),0.007 (inactive),2.25% (inactive),16.5% (inactive)
CCOC(=O)Cc1nn2c(=O)cc(C)nc2s1,728,-22.9% (inactive),6.2% (inactive),118%,2.2% (inactive),94.9%,-0.474 (inactive),0.000188 (inactive),0.00652 (inactive),2.1% (inactive),11.1% (inactive)
Cn1cc(C(=O)NC2CCCCCCC2)c(=O)c2cc(S(=O)(=O)N3CCCC3)ccc21,614,3.5% (inactive),8.6% (inactive),109%,-3.4% (inactive),106%,-0.319 (inactive),-4.1e-05 (inactive),0.00744 (inactive),10.2% (inactive),24.5% (inactive)
CCN1CCN(Cc2ccc(NC(=O)Nc3ccc(SC)cc3)cc2)CC1,268,-1.7% (inactive),16.3% (inactive),97.3%,-52.1% (inactive),93.5%,-0.54 (inactive),-3.4e-05 (inactive),0.00398 (inactive),-29.9% (inactive),-81.3% (inactive)
O=C(NCCCN1CCOCC1)C1CC(=O)N(CCc2ccccc2)C1 (configuration not stated),295,-1% (inactive),0.4% (inactive),104%,-88% (inactive),117%,-0.545 (inactive),1.7e-05 (inactive),0.00479 (inactive),15.2% (inactive),22.3% (inactive)
CCCCn1nnnc1SCC(=O)N1CCN(C(=O)c2ccco2)CC1,247,2.6% (inactive),22.3% (inactive),72.2%,15.1% (inactive),83.9%,-0.463 (inactive),-3e-05 (inactive),0.00637 (inactive),7.65% (inactive),15.6% (inactive)
O=C(O)CCc1ccc(-c2ccccc2)n1CC(=O)O,355,2.4% (inactive),-3.7% (inactive),112%,-36.5% (inactive),114%,-0.564 (inactive),-7.8e-05 (inactive),0.00623 (inactive),-9.35% (inactive),-25.1% (inactive)
O=C(C1CC1)N(Cc1ccco1)c1nc(-c2ccccc2)cs1,336,6.6% (inactive),3.5% (inactive),104%,-72.7% (inactive),109%,-0.445 (inactive),-8.7e-05 (inactive),0.00828 (inactive),-13.9% (inactive),-15.4% (inactive)
Cc1cc(NC(=O)CSc2ccc(Cl)cc2)no1,368,0.2% (inactive),12.7% (inactive),94.2%,-83.4% (inactive),102%,-0.548 (inactive),-0.000128 (inactive),0.00359 (inactive),-7.02% (inactive),-14.7% (inactive)
O=c1oc2ccccc2n1CCn1c2ccccc2c2nc3ccccc3nc21,714,-7.8% (inactive),-10.6% (inactive),103%,-9.3% (inactive),109%,-0.273 (inactive),-1.3e-05 (inactive),0.00487 (inactive),-5.18% (inactive),9.99% (inactive)
Cn1c(=O)n(C)c2cc(CNc3ccc(N4CCOCC4)c(C(=O)O)c3)ccc21,350,-0.2% (inactive),3% (inactive),107%,-9.8% (inactive),110%,-0.423 (inactive),0.00012 (inactive),0.00799 (inactive),13.1% (inactive),5.3% (inactive)
O=C(Nc1ccc(N2CCOCC2)cc1)c1cccc(S(=O)(=O)N2CCCC2)c1,401,-0.5% (inactive),6.3% (inactive),106%,-31.6% (inactive),110%,-0.309 (inactive),-3.6e-05 (inactive),0.00454 (inactive),12.2% (inactive),9.44% (inactive)
Cc1cccc(N(CC(N)=O)S(C)(=O)=O)c1C,369,-5.2% (inactive),6.8% (inactive),100%,-129% (inactive),122%,-0.551 (inactive),-0.000105 (inactive),0.00412 (inactive),11% (inactive),14.1% (inactive)
CCCN1C(=O)SC(CC(=O)Nc2ccc(Br)cc2)C1=O (configuration not stated),246,-7.8% (inactive),-2.4% (inactive),96.5%,-47.8% (inactive),104%,-0.444 (inactive),2.7e-05 (inactive),0.00512 (inactive),-2.25% (inactive),7.35% (inactive)
Cc1cccn2c(=O)c3cc(C#N)c(=O)n(CCCN4CCOCC4)c3nc12,519,1% (inactive),15.5% (inactive),71.7%,-24.9% (inactive),173%,-0.153 (inactive),-1.6e-05 (inactive),0.00481 (inactive),11.2% (inactive),40.1% (inactive)
CC(=O)N1CCc2cc(S(=O)(=O)NC(C(=O)NCc3ccccc3)C(C)C)ccc21 (configuration not stated),579,-3.8% (inactive),23.8% (inactive),110%,22.1% (inactive),94.8%,-0.587 (inactive),-1.2e-05 (inactive),0.00584 (inactive),10.6% (inactive),15.4% (inactive)
CSc1nnc2c3ccccc3n(CCc3ccccc3)c2n1,665,-0.5% (inactive),20.5% (inactive),83.8%,19.4% (inactive),104%,-0.342 (inactive),1.9e-05 (inactive),0.00531 (inactive),-13.2% (inactive),-163% (inactive)
COc1cc(-c2nc(-c3cccc(C(F)(F)F)c3)no2)cc(OC)c1OC,413,5.3% (inactive),3.5% (inactive),102%,-78.2% (inactive),109%,-0.554 (inactive),-5.5e-05 (inactive),0.00715 (inactive),3.75% (inactive),-10.8% (inactive)
O=C(c1ccc(Cl)cc1)C1CCN(C(=O)NC2CCCCC2)CC1,456,-15% (inactive),13.9% (inactive),86.5%,-37.3% (inactive),104%,-0.541 (inactive),-1.3e-05 (inactive),0.00452 (inactive),4.14% (inactive),-12.4% (inactive)
COC(=O)c1ccc2c(=O)n(Cc3ccco3)c(SCC(=O)Nc3ccc(C)c(Cl)c3)nc2c1,445,5% (inactive),10.1% (inactive),115%,4.9% (inactive),91%,-0.436 (inactive),-2.2e-05 (inactive),0.00926 (inactive),13.7% (inactive),28.2% (inactive)
Cc1ccccc1N(CC(=O)NCC1CCCO1)C(=O)C1(C)CC(=O)N=C2C=CC=CN21 (configuration not stated),651,-9.4% (inactive),-3.5% (inactive),100%,-111% (inactive),133%,-0.492 (inactive),-9.2e-06 (inactive),0.00558 (inactive),3.63% (inactive),1.93% (inactive)
COc1ccc2c(c1)C(=NO)c1cc(OC)ccc1-2,667,-26.7% (inactive),15.4% (inactive),101%,-48.8% (inactive),116%,-0.373 (inactive),-8e-05 (inactive),0.00525 (inactive),-23.1% (inactive),-28.9% (inactive)
